Measured values reported in ChEMBL document CHEMBL4330145, “Discovery of the Cyclic Lipopeptide Gacamide A by Genome Mining and Repair of the Defective GacA Regulator in Pseudomonas fluorescens Pf0-1” (2019).
In brackets after ≈: the same amount, converted by molar mass. Activity calls are given as the source filed them. The calls are words filed in the database; no cut-off is given here.

Experiments:
Staphylococcus aureus [1] = assay: Antibacterial activity against methicillin sensitive Staphylococcus aureus isolate 5185 after 24 hrs by agar diffusion assay; assay type: functional, organism-based
In short: (§1)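 Plates of Columbia agar with 5% sheep blood were overlaid with 3 mL tryptic soy soft agar seeded with a TSB suspension of the test strain. Compound was diluted in DMSO to 1 mg/mL, and 3 μL was spotted on the agar surface. The inhibition-zone diameter was measured after 24 h at 37 °C. Clinical isolates were kept on Mueller−Hinton or blood agar.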

Staphylococcus aureus [2] = assay: Antibacterial activity against methicillin sensitive Staphylococcus aureus isolate I-11574 after 24 hrs by agar diffusion assay; assay type: functional, organism-based; in short: as §1
Staphylococcus aureus [3] = assay: Antibacterial activity against methicillin-resistant Staphylococcus aureus isolate LT-1334 after 24 hrs by agar diffusion assay; assay type: functional, organism-based
In short: (§2)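 Agar diffusion: 5% sheep blood Columbia agar plates overlaid with 3 mL tryptic soy soft agar seeded with a TSB suspension of the clinical isolate. Compound diluted in DMSO to 1 mg/mL, and 3 μL spotted on the agar surface. Inhibition zone diameter measured after 24 h at 37 °C. Strains were maintained on Mueller−Hinton or blood agar.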

Staphylococcus aureus [4] = assay: Antibacterial activity against methicillin-resistant Staphylococcus aureus isolate LT-1338 after 24 hrs by agar diffusion assay; assay type: functional, organism-based; in short: as §2
[5] = tested on: Staphylococcus epidermidis; assay: Antibacterial activity against methicillin-resistant Staphylococcus epidermidis isolate LT-1324 after 24 hrs by agar diffusion assay; assay type: functional, organism-based; in short: as §2
Candida albicans [6] = assay: Antifungal activity against Candida albicans isolate I-11301 after 24 hrs by agar diffusion assay; assay type: functional, organism-based
Candida albicans [7] = assay: Antifungal activity against Candida albicans isolate I-11134 after 24 hrs by agar diffusion assay; assay type: functional, organism-based
Citrobacter freundii = assay: Antibacterial activity against Citrobacter freundii isolate I-11090 after 24 hrs by agar diffusion assay; assay type: functional, organism-based; in short: as §1
[8] = tested on: Klebsiella pneumoniae subsp. ozaenae; assay: Antibacterial activity against Klebsiella pneumoniae subsp. ozaenae isolate I-10910 after 24 hrs by agar diffusion assay; assay type: functional, organism-based; in short: as §1
Enterococcus faecium [9] = assay: Antibacterial activity against Enterococcus faecium isolate I-11305b after 24 hrs by agar diffusion assay; assay type: functional, organism-based; in short: as §1
Enterococcus faecium [10] = assay: Antibacterial activity against Enterococcus faecium isolate I-11054 after 24 hrs by agar diffusion assay; assay type: functional, organism-based; in short: as §1
Escherichia coli [11] = assay: Antibacterial activity against Escherichia coli isolate I-11276b after 24 hrs by agar diffusion assay; assay type: functional, organism-based; in short: as §1
Escherichia coli [12] = assay: Antibacterial activity against Escherichia coli isolate O-19592 after 24 hrs by agar diffusion assay; assay type: functional, organism-based; in short: as §1
[13] = tested on: Stenotrophomonas maltophilia; assay: Antibacterial activity against Stenotrophomonas maltophilia isolate O-16451 after 24 hrs by agar diffusion assay; assay type: functional, organism-based; in short: as §1
[14] = tested on: Stenotrophomonas maltophilia; assay: Antibacterial activity against Stenotrophomonas maltophilia isolate I-10717 after 24 hrs by agar diffusion assay; assay type: functional, organism-based; in short: as §1
Pseudomonas aeruginosa = assay: Antibacterial activity against Pseudomonas aeruginosa isolate I-10968 after 24 hrs by agar diffusion assay; assay type: functional, organism-based; in short: as §1
Staphylococcus simulans = assay: Antibacterial activity against Staphylococcus simulans isolate 22 after 24 hrs by agar diffusion assay; assay type: functional, organism-based; in short: as §1
Micrococcus luteus = assay: Antibacterial activity against Micrococcus luteus ATCC 4698 after 24 hrs by agar diffusion assay; assay type: functional, organism-based; conditions: NCTC 2665
[15] = tested on: Mycolicibacterium smegmatis; assay: Antibacterial activity against Mycobacterium smegmatis after 24 hrs by agar diffusion assay; assay type: functional, organism-based
Bacillus subtilis = assay: Antibacterial activity against Bacillus subtilis 168 after 24 hrs by agar diffusion assay; assay type: functional, organism-based; conditions: subsp. subtilis str. 168
Listeria welshimeri = assay: Antibacterial activity against Listeria welshimeri DSM 20650 after 24 hrs by agar diffusion assay; assay type: functional
Corynebacterium xerosis = assay: Antibacterial activity against Corynebacterium xerosis after 24 hrs by agar diffusion assay; assay type: functional, organism-based
Staphylococcus aureus [16] = assay: Antibacterial activity against Staphylococcus aureus after 24 hrs by agar diffusion assay; assay type: functional, organism-based
Staphylococcus aureus [17] = assay: Antibacterial activity against Staphylococcus aureus isolate 133 after 24 hrs by agar diffusion assay; assay type: functional, organism-based; in short: as §1
[18] = tested on: Agrobacterium tumefaciens; assay: Antibacterial activity against Agrobacterium tumefaciens B6 after 24 hrs by agar diffusion assay; assay type: functional, organism-based
[19] = tested on: Agrobacterium tumefaciens; assay: Antibacterial activity against Agrobacterium tumefaciens C58 after 24 hrs by agar diffusion assay; assay type: functional, organism-based
Erwinia amylovora = assay: Antibacterial activity against Erwinia amylovora Ea153 after 24 hrs by agar diffusion assay; assay type: functional, organism-based
[20] = tested on: Pseudomonas syringae pv. tomato str. DC3000; assay: Antibacterial activity against Pseudomonas syringae DC3000 after 24 hrs by agar diffusion assay; assay type: functional
Pseudomonas fluorescens = assay: Antibacterial activity against Pseudomonas fluorescence A506 after 24 hrs by agar diffusion assay; assay type: functional, organism-based
Priestia megaterium = assay: Antibacterial activity against Bacillus megaterium Km after 24 hrs by agar diffusion assay; assay type: functional, organism-based
Rhodococcus fascians = assay: Antibacterial activity against Rhodococcus fascians A44A after 24 hrs by agar diffusion assay; assay type: functional, organism-based; conditions: Rhodococcoides fascians
[21] = tested on: Arthrobacter crystallopoietes; assay: Antibacterial activity against Arthrobacter crystallopoietes DSM 20117 after 24 hrs by microtiter plate broth dilution assay; conditions: Crystallibacter crystallopoietes, DSM 20117, 24 h

Question: Which results are given for CCCCCCC[C@@H](O)CC(=O)N[C@H](CC(C)C)C(=O)N[C@H](CC(=O)O)C(=O)N[C@H](CCC(N)=O)C(=O)N[C@H](C(=O)N[C@H](CC(C)C)C(=O)N[C@H](CCC(N)=O)C(=O)N[C@@H]1COC(=O)[C@H]([C@@H](C)CC)NC(=O)[C@@H](CO)NC(=O)[C@H](CC(C)C)NC(=O)[C@H](CC(C)C)NC1=O)[C@H](C)CC?
Answer: Activity (Staphylococcus aureus [1]): inactive; Activity (Staphylococcus aureus [2]): inactive; Activity (Staphylococcus aureus [3]): inactive; Activity (Staphylococcus aureus [4]): inactive; Activity [5]: inactive; Activity (Candida albicans [6]): inactive; Activity (Candida albicans [7]): inactive; Activity (Citrobacter freundii): inactive; Activity [8]: inactive; Activity (Enterococcus faecium [9]): inactive; Activity (Enterococcus faecium [10]): inactive; Activity (Escherichia coli [11]): inactive; Activity (Escherichia coli [12]): inactive; Activity [13]: inactive; Activity [14]: inactive; Activity (Pseudomonas aeruginosa): inactive; Activity (Staphylococcus simulans): inactive; Activity (Micrococcus luteus): inactive; Activity [15]: inactive; Activity (Bacillus subtilis): inactive; Activity (Listeria welshimeri): inactive; Activity (Corynebacterium xerosis): inactive; Activity (Staphylococcus aureus [16]): inactive; Activity (Staphylococcus aureus [17]): inactive; Activity [18]: inactive; Activity [19]: inactive; Activity (Erwinia amylovora): inactive; Activity [20]: inactive; Activity (Pseudomonas fluorescens): inactive; Activity (Priestia megaterium): inactive; Activity (Rhodococcus fascians): inactive; MIC [21]: 32 µg/mL (≈ 22.9 µM)
